Reference: ChEMBL document CHEMBL1156966, “A new cytotoxic tambjamine alkaloid from the Azorean nudibranch Tambja ceutae” (Bioorg Med Chem Lett, 2010)

What was measured:
[1] = tested on: Caco-2; assay: Cytotoxicity against human Caco-2 cells after 48 hrs by MTT assay; type: functional, cell-based; settings: Caco-2, 48 h
In short: (§1)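 Cells exposed 48 h to a range of concentrations, then counted. Viability and proliferation read by MTT, which measures mitochondrial dehydrogenase activity.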

[2] = tested on: HeLa; assay: Cytotoxicity against human HeLa cells after 48 hrs by MTT assay; type: functional, cell-based; in short: as §1
[3] = tested on: C6; assay: Cytotoxicity against rat C6 cells after 48 hrs by MTT assay; type: functional, cell-based; settings: C6, 48 h; in short: as §1
[4] = tested on: H9c2; assay: Cytotoxicity against rat H9c2 cells after 48 hrs by MTT assay; type: cell-based; settings: H9c2, 48 h; in short: as §1
[5] = tested on: 3T3-L1; assay: Cytotoxicity against mouse 3T3L1 cells after 48 hrs by MTT assay; type: cell-based; settings: 3T3-L1, 48 h; in short: as §1

SMILES	IC50 [1] [µM]	IC50 [2] [µM]	IC50 [3] [µM]	IC50 [4] [µM]	IC50 [5] [µM]
COC1=CC(c2ccc[nH]2)=N/C1=C/c1[nH]c(-c2ccc[nH]2)cc1OC	91	70	7	107	24
COC1=CC(c2ccc[nH]2)=N/C1=C\NCCC(C)C [TAMBJAMINE K]	0.0035	14.6	14	2.7	19
